27 compounds from ChEMBL document CHEMBL3616394 (Eur J Med Chem, 2015) can be followed below.

Assay [1] addresses T1, Neuronal acetylcholine receptor; alpha3/beta4 (Rattus norvegicus) (UniProt P04757+P12392). The assay can be described thus: Agonist activity at recombinant rat alpha3beta4 nAChR expressed in HEK293 cells at 300 uM after 30 min by FLIPR potential blue assay. The class given is cell-based. The method in brief:
(§1)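 Stable rat α3β4 HEK293 cells were loaded with FMP dye (0.5 mg/ml) in Krebs-HEPES buffer, pH 7.4, for 30 min at 37 °C. For antagonist runs, the test compound was included in the dye buffer and EC70-EC80 ACh was then added. Fluorescence was read at ex 525/em 565 nm, 20 s before and 70 s after ligand addition, and ΔFU taken. Runs were done in duplicate, at least three times.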

Assay [2] has as its target Neuronal acetylcholine receptor; alpha3/beta4 (Rattus norvegicus, UniProt P04757+P12392). The assay can be described thus: Displacement of [3H]epibatidine from rat alpha3beta4 nACHR expressed in HEK293 cells after 4 hrs by scintillation counting assay. It counts as cell-based. The settings on record: for pKi: hek293.
The target of assay [3] is T2, Neuronal acetylcholine receptor; alpha4/beta2 (Rattus norvegicus, UniProt P09483+P12390). The assay can be described thus: Displacement of [3H]epibatidine from rat alpha4beta2 nAChR expressed in HEK293 cells after 4 hrs by scintillation counting assay. The class given is cell-based.
In assay [4] the target is T3, Neuronal acetylcholine receptor subunit alpha-4/beta-2 (Mus musculus) (UniProt Q9ERK7+O70174). The assay can be described thus: Agonist activity at recombinant mouse alpha4beta2 nAChR expressed in HEK293 cells at >=100 uM after 30 min by FLIPR potential blue assay. It counts as cell-based. The method in brief:
(§2)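 FLIPR membrane potential (FMP) dye assay on α4β2-HEK293T cells. Cells were washed in Krebs buffer (pH 7.4) and loaded with dye (0.5 mg/ml) for 30 min at 37 °C. Emission at 565 nm with excitation at 525 nm was read 20 s before and 70 s after ligand addition. Response was the ΔFU between maximal levels. Duplicate wells, at least three experiments.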

Assay [5] has as its target Neuronal acetylcholine receptor; alpha4/beta4 (Rattus norvegicus, UniProt P09483+P12392). The assay can be described thus: Displacement of [3H]epibatidine from rat alpha4beta4 nACHR expressed in HEK293 cells after 4 hrs by scintillation counting assay. It counts as cell-based. Conditions: for pKi: hek293. Background: In a radioligand displacement assay an active substance lowers the binding of a labelled ligand.

Assay [6] addresses T3, Neuronal acetylcholine receptor subunit alpha-4/beta-2 (Mus musculus). The assay can be described thus: Agonist activity at recombinant mouse alpha4beta2 nAChR expressed in HEK293 cells at 300 uM after 30 min by FLIPR potential blue assay. It counts as cell-based. The method in brief:
as §2

Assay [7] deals with Neuronal acetylcholine receptor subunit alpha-4/beta-2 (Mus musculus, UniProt O70174+Q9ERK7). As to the kind of experiment: Antagonist activity at recombinant mouse alpha4beta2 nAChR expressed in HEK293 cells assessed as inhibition of acetylcholine-induced effect after 30 min by FLIPR potential blue assay. The class given is cell-based. Put shortly:
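FMP dye assay on α4β2-HEK293T cells. Antagonist was dissolved in the dye-loading Krebs buffer (pH 7.4) and preincubated 30 min at 37 °C. EC70–EC80 ACh was then added as final agonist. 565 nm emission was read before and after addition, and inhibition curves were built from ΔFU at eight concentrations. IC50 fitted; duplicate, at least three experiments.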

In assay [8] the target is T1, Neuronal acetylcholine receptor; alpha3/beta4 (Rattus norvegicus). As to the kind of experiment: Antagonist activity at recombinant rat alpha3beta4 nAChR expressed in HEK293 cells assessed as inhibition of acetylcholine-induced effect at >=100 uM after 30 min by FLIPR potential blue assay. The class given is cell-based. The method in brief: as §1
The target in assay [9] is T2, Neuronal acetylcholine receptor; alpha4/beta2. The assay can be described thus: Displacement of [3H]epibatidine from rat alpha4beta2 nAChR expressed in HEK293 cells after 4 hr by scintillation counting assay.
Assay [10] has as its target T3, Neuronal acetylcholine receptor subunit alpha-4/beta-2 (Mus musculus). The assay can be described thus: Agonist activity at recombinant mouse alpha4beta2 nAChR expressed in HEK293 cells at >=30 uM after 30 min by FLIPR potential blue assay. It counts as cell-based. The method in brief: as §2
Assay [11] in a line: Binding affinity to Aplysia californica AChBP after 300 seconds by SPR biosensor analysis. (Surface plasmon resonance follows binding to a sensor surface in real time, without labels.)
The target of assay [12] is T2, Neuronal acetylcholine receptor; alpha4/beta2. The assay can be described thus: Agonist activity at rat (alpha4)3(beta2)2 nAChR expressed in Xenopus oocyte by two electrode voltage-clamp electrophysiology assay. Put shortly:
(§3)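 Xenopus laevis oocytes were injected with about 25 ng total cRNA for rat α4 and β2. The α4:β2 ratio was 1:4 for (α4)2(β2)3 and 10:1 for (α4)3(β2)2. Oocytes were kept at 15-18 °C and recorded 2-5 days later, clamped at -60 mV. Peak currents were taken across 10 nM-10 mM agonist, with 10 min washes between applications. Currents were normalised on the same oocyte to ACh, 300 µM at (α4)2(β2)3 and 1 mM at (α4)3(β2)2.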
(Two-electrode voltage clamp holds a large cell at a set potential and records current.)

Assay [13] shares this target. As to the kind of experiment: Agonist activity at rat (alpha4)2(beta2)3 nAChR expressed in Xenopus oocyte by two electrode voltage-clamp electrophysiology assay. Put shortly: as §3
For assay [14], the target named is Neuronal acetylcholine receptor; alpha4/beta2 (Rattus norvegicus) (UniProt P09483+P12390). The assay can be described thus: Agonist activity at rat (alpha4)3(beta2)2 nAChR expressed in Xenopus oocyte by two electrode voltage-clamp electrophysiology assay relative to acetylcholine. The method in brief: as §3

The structures appear in SMILES notation. Active and inactive are the calls of the source. The rule behind the calls is not given here.

T3 sequence (O70174 31-629 partner limits assumed): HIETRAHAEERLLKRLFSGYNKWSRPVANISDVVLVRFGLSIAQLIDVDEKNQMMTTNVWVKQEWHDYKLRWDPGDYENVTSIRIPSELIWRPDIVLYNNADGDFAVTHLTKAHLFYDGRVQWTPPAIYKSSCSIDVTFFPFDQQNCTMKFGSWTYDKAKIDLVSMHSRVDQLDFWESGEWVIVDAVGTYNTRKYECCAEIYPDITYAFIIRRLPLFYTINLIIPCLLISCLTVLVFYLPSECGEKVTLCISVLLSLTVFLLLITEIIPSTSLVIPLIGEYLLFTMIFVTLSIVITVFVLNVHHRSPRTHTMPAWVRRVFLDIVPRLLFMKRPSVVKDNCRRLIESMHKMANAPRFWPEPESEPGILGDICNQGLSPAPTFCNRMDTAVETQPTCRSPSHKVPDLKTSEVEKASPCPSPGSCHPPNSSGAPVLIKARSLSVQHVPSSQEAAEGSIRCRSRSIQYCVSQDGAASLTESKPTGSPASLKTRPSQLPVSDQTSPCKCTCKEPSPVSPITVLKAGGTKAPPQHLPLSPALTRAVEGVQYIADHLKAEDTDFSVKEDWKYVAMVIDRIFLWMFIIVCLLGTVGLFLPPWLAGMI
T3 sequence (Q9ERK7 26-501 limits assumed): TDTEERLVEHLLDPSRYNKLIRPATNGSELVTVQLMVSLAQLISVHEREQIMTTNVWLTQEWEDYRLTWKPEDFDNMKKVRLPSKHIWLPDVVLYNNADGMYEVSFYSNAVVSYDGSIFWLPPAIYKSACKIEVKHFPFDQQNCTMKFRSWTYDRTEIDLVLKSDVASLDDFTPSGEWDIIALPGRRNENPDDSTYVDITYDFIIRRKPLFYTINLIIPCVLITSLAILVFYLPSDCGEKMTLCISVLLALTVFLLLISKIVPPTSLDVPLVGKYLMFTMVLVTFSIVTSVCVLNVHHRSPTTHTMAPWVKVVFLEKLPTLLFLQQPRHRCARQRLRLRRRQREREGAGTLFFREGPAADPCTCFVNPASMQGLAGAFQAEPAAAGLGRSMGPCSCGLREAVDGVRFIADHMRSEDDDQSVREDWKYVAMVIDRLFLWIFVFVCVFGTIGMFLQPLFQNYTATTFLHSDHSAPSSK
Chain of Neuronal acetylcholine receptor; alpha3/beta4 (P04757 whole entry): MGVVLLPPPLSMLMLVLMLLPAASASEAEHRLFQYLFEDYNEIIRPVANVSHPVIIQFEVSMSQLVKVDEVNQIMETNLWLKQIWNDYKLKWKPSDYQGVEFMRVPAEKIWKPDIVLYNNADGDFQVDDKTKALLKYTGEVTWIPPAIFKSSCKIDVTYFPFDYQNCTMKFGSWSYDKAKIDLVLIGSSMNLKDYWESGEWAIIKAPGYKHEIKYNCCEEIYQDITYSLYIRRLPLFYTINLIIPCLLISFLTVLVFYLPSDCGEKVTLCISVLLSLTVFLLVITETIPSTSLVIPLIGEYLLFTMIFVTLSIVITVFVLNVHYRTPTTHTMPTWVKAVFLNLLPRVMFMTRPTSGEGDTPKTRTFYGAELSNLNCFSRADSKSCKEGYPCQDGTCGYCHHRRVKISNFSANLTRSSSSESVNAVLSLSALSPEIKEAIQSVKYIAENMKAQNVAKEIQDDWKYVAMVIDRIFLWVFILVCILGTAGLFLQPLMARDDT
Chain of Neuronal acetylcholine receptor; alpha3/beta4 (P12392 whole entry): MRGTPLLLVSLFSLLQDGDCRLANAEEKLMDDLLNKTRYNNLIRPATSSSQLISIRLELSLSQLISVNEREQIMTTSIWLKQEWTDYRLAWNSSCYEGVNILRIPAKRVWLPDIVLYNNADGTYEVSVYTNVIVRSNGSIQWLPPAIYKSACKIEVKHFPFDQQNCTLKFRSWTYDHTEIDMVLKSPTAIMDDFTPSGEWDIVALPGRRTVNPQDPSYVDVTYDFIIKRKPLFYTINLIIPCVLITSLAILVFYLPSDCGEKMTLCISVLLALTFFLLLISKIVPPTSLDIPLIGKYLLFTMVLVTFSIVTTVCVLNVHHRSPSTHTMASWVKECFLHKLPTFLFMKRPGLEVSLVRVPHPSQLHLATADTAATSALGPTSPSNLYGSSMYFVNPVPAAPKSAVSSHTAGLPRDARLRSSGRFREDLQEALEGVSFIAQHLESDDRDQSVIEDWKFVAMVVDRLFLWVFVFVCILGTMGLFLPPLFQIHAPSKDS
Chain of Neuronal acetylcholine receptor; alpha4/beta4 (P09483 whole entry): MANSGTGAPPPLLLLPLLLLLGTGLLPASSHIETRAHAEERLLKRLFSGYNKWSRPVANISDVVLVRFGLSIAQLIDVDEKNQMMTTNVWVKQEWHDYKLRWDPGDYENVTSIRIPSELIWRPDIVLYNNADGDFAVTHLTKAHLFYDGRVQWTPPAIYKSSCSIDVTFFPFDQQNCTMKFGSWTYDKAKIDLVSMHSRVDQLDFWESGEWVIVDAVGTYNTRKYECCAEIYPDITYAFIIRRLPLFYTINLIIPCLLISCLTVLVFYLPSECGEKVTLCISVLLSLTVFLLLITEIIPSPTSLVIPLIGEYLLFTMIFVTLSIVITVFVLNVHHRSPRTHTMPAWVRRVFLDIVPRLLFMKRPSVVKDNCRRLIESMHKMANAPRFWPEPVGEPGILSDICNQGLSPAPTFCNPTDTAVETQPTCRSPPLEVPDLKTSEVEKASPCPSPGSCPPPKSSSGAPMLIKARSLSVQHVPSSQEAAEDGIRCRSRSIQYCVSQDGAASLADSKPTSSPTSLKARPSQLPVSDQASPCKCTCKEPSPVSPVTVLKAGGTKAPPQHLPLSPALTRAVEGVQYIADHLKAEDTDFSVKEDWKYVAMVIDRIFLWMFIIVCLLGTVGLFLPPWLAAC
Chain of Neuronal acetylcholine receptor; alpha4/beta4 (P12392 whole entry): as the sequence (P12392 whole entry) above
T2 sequence (P09483 whole entry): as the sequence (P09483 whole entry) above
T2 sequence (P12390 whole entry): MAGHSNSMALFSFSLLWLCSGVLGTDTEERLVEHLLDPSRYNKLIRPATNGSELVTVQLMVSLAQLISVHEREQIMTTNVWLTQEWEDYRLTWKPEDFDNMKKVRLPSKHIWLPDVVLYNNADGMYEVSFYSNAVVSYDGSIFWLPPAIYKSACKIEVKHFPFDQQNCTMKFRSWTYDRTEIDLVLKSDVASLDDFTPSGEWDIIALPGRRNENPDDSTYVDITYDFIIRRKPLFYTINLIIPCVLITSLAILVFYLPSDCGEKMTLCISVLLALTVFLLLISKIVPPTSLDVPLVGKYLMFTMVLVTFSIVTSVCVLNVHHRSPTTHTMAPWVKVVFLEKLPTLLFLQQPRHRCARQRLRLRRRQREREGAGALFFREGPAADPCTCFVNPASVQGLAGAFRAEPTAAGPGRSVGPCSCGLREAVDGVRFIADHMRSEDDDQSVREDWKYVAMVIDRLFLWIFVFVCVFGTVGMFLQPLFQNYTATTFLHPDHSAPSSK
Chain of Neuronal acetylcholine receptor subunit alpha-4/beta-2 (Q9ERK7 whole entry): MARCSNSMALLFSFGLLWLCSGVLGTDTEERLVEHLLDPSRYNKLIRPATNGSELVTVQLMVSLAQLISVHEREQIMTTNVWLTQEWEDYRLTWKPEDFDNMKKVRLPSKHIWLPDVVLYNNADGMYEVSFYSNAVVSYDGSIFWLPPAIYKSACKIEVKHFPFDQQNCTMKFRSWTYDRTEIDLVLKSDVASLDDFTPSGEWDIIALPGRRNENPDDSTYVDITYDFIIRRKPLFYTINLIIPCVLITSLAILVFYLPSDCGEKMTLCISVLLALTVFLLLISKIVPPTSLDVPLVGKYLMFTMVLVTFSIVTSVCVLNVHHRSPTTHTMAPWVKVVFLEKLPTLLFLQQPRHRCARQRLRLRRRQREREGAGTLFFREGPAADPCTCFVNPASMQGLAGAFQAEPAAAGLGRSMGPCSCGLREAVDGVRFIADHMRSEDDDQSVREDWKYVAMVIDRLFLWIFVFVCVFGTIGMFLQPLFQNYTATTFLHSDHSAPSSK
Chain of Neuronal acetylcholine receptor subunit alpha-4/beta-2 (O70174 whole entry): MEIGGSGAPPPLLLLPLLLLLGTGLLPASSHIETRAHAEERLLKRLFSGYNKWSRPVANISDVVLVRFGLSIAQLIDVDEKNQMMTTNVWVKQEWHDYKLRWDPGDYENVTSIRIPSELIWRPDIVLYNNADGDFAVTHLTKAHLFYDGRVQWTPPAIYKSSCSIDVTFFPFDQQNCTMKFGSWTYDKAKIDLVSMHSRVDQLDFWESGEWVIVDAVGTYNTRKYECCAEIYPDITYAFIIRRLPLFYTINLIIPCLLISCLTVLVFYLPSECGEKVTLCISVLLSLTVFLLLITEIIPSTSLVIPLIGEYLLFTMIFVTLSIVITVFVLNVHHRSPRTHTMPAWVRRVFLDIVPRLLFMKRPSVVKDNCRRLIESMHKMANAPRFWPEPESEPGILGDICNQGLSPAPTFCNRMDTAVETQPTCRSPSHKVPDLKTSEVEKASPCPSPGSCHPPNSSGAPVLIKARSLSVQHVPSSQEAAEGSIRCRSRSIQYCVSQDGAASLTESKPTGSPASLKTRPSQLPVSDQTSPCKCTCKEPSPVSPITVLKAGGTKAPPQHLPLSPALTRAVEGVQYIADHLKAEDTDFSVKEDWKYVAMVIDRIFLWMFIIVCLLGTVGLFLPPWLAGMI

For `CN(C)C(=O)OCCC(CCCc1ccccc1)N(C)C` (stereo not drawn), the result in assay [1] and in assay [4] was Active. The Ki in [2] (read-out: Ki) stood at 13 µM; in [3], 1.9 µM; in assay [5], 4.9 µM.
On to `CNC(=O)OCCC(CCC(O)c1ccccc1)N(C)C` (stereo not drawn), for which the Ki is over 300 µM in assay [2] (read-out: Ki), over 316 µM in [2] (read-out: pKi (converted)), 100 µM in [3] and 100 µM in assay [5].
Take `CNC(=O)OCCC(CCCCCc1ccccc1)N(C)C` (stereo not drawn): the values for the Ki in [2] (read-out: Ki), in assay [3] and in [5] were 50 µM, 2.7 µM and 4.5 µM, respectively.
On the same counts, the results for `c1ccc(CCN2CCCN(c3cccnc3)CC2)cc1` are 3.4 µM, 0.11 µM and 2.4 µM.
Turning to `c1ccc(CCCN2CCN(c3cccnc3)CC2)cc1`, the result in assay [1] and in assay [4] was Active. Further, the Ki stood at 20 µM in assay [2] (read-out: Ki), 0.49 µM in [3] and 3.5 µM in assay [5].
Turning to `CNC(=O)OCCC(C)N(C)Cc1ccccc1` (stereo not drawn), the Ki in assay [2] (read-out: Ki), in assay [3] and in assay [5] was 300 µM in each case.
Consider `CN(C)C(=O)OCCC(COc1ccccn1)N(C)C` (stereo not drawn), for which the Ki in assay [2] (read-out: Ki) is 300 µM; in assay [3], 100 µM; in assay [5], 300 µM.
`c1ccc(CCN2CCN(c3cccnc3)CC2)cc1`: the outcome in assay [1] and in [6] was Active. Moreover, the figures for the Ki in assay [2] (read-out: Ki), in assay [3] and in assay [5] were 8.2 µM, 0.56 µM and 8.9 µM, respectively.
`CNC(=O)OCCC(C)N(C)CCCc1ccccc1` (stereo not drawn): the pKi in assay [2] and in assay [5] was under 3 each time. In addition, the Ki in assay [2] (read-out: Ki) was over 1000 µM; in assay [3] it was 50 µM; in [5], over 1000 µM.
As for `CC(CCOC(=O)N(C)C)N(C)CCCc1ccccc1` (stereo not drawn), the pKi in [2] and in [5] was under 3 throughout. The results for the Ki in [2] (read-out: Ki), in [3] and in assay [5] were over 1000 µM, 300 µM and over 1000 µM, respectively.
With `C(=C\N1CCCN(c2cccnc2)CC1)/c1ccccc1`, the Ki in assay [2] (read-out: Ki) turned out to be 2.9 µM; in [3], 0.099 µM; in [5], 1.6 µM. Also, the IC50 (as a rule, the point on the concentration scale where inhibition reaches its midpoint) in assay [7] was 1100 nM. In addition, the inhibition result in assay [8] was “inactive”.
As to `CN(C)C(=O)OCCC(CCCCc1ccccc1)N(C)C` (stereo not drawn), the result in assay [1] and in assay [4] was Active. The Ki in assay [2] (read-out: Ki) was determined as 11 µM; in assay [3], 1.1 µM; in [5] it was 4.4 µM.
Take `CNC(=O)OCCC(CCCCc1ccccc1)N(C)C` (stereo not drawn): the result in assay [1] and in assay [4] was Active. For the same compound, the Ki in assay [2] (read-out: Ki) came to 100 µM; in assay [3], 3.6 µM; in assay [5], 30 µM.
Consider `CC(CCOC(=O)N(C)C)N(C)CC(O)Cc1ccccc1` (stereo not drawn), for which the pKi (commonly −log10 of the Ki, conventionally taken in molar units) in [2] is recorded as under 3. The Ki in assay [2] (read-out: Ki) was over 1000 µM; in assay [3] it was 500 µM; in [5] it was 100 µM.
For `CNC(=O)OCCC(C)N(C)CCc1ccccc1` (stereo not drawn), the values for the Ki in [2] (read-out: Ki), in assay [3] and in [5] were 300 µM, 30 µM and 300 µM, respectively.
For `Brc1ccc(N2CCCN(CCCc3ccccc3)CC2)cn1`, the Ki in [2] (read-out: Ki) came out at 2.2 µM; in [3], 0.82 µM; in assay [5] it was 1.5 µM.
For `CNC(=O)OCCC(CCCc1ccccc1)N(C)C` (stereo not drawn), the result in assay [1] and in [4] was Active. The values for the Ki in assay [2] (read-out: Ki), in [3] and in [5] were 100 µM, 11 µM and 30 µM, respectively.
`c1cncc(N2CCCNCC2)c1` yielded a Ki in [9] of 0.72 nM.
Turning to `CN(C)C(CCCCc1ccccc1)CCOc1nccn1C` (stereo not drawn), the figures for the Ki in assay [2] (read-out: Ki), in [3] and in assay [5] were 8.3 µM, 0.76 µM and 3.7 µM, respectively. The outcome in assay [10] was Active.
For `CN(C)C(=O)OCCC(COc1ccc(F)cc1)N(C)C` (stereo not drawn), the results for the Ki in assay [2] (read-out: Ki), in assay [3] and in assay [5] were 300 µM, 500 µM and 100 µM, respectively.
For the compound `CN(C)C(=O)OCCC(CCC(O)c1ccccc1)N(C)C` (stereo not drawn), the Ki was 5.9 µM in assay [2] (read-out: Ki), 6.03 µM in assay [2] (read-out: pKi (converted)), 30 µM in assay [3] and 6.7 µM in assay [5].
For the compound `CN1[C@@H](CC(=O)c2ccccc2)CCC[C@H]1C[C@H](O)c1ccccc1` [LOBELINE], in assay [11], the Kd (commonly a measure of binding affinity in units of concentration) amounted to 13 nM and the negative-log Kd (pKd) (commonly the Kd on a negative log10 scale, so that one unit is a factor of ten) was 7.9.
Take `c1ccc(CN2CCN(c3cccnc3)CC2)cc1`: the Ki in assay [2] (read-out: Ki) was over 300 µM; in [2] (read-out: pKi (converted)), over 316 µM; in assay [3], 9.6 µM; in assay [5] it was 100 µM.
On to `Brc1cccc(CCN2CCCN(c3cccnc3)CC2)c1`, for which the Ki in assay [2] (read-out: Ki) was found to be 0.78 µM; in [3] it was 0.13 µM; in [5], 1.9 µM.
As for `c1ccc(CCCN2CCCN(c3cccnc3)CC2)cc1`, the Ki in [2] (read-out: Ki) came to 3.8 µM; in assay [3] it was 0.082 µM; in assay [5] it was 3.8 µM. Moreover, in assay [11], the Kd was over 1000 nM. In addition, the pKd in [11] is on record as under 6.
Regarding `CNC(=O)OCCC(C)N(C)CC(O)c1ccccc1` (stereo not drawn), the Ki turned out to be 1000 µM in assay [2] (read-out: Ki), 300 µM in assay [3] and 300 µM in assay [5].
On to `c1ccc(CN2CCCN(c3cccnc3)CC2)cc1`, for which the Ki in assay [2] (read-out: Ki) was found to be 2.6 µM; in assay [3], 0.104 µM; in assay [5] it was 3.4 µM. Further, the EC50 (as a rule, the midpoint of the concentration-response curve) turned out to be 7.9 µM in assay [12] and 1800 nM in assay [13]. Besides, the Kd in assay [11] was over 1000 nM. The same compound had a negative-log Kd (pKd) in assay [11] of under 6. Further, the Rmax in assay [14] was determined as 6.
